Source: ChEMBL document CHEMBL2424625, “Synthesis and structure-activity relationships of novel indazolyl glucocorticoid receptor partial agonists” (Bioorg Med Chem Lett, 2013)

What was measured:
[1] = target: T1, Glucocorticoid receptor (Homo sapiens, UniProt P04150); assay: Transactivation activity at glucocorticoid receptor ligand binding domain (unknown origin) expressed in human Hela cells co-expressing GAL4 DNA binding domain assessed as NP-1-stimulated GRE activation by luciferase reporter gene assay; assay type: cell-based
T1 sequence (P04150 whole entry): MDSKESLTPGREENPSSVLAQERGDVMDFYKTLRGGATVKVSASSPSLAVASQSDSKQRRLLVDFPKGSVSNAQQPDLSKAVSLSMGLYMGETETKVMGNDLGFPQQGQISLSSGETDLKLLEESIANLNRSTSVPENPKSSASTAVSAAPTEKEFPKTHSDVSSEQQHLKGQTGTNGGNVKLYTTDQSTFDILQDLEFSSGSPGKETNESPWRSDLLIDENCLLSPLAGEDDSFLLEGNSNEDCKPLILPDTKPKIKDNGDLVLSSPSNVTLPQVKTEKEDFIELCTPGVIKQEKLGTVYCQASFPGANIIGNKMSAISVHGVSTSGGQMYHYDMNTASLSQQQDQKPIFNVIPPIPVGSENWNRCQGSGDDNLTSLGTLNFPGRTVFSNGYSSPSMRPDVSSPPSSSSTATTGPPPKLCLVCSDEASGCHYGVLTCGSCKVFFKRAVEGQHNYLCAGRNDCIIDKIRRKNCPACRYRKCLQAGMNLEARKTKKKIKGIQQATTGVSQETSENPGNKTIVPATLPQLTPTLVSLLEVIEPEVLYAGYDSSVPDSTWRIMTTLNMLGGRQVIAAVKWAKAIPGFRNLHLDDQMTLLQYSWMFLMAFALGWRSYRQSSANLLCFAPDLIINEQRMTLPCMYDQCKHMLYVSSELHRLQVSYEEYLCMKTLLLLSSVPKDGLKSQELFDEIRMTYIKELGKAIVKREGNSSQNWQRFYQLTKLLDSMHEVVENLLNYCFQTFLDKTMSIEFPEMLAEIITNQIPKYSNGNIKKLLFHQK

[2] = target: T1, Glucocorticoid receptor; assay: Transrepression activity at glucocorticoid receptor in human A549 cells assessed as inhibition of IL1beta-stimulated NFkappaB-dependent E-selectin transcription by luciferase reporter gene assay; assay type: cell-based
[3] = target: T2, Androgen receptor (Homo sapiens, UniProt P10275); assay: Binding affinity to androgen receptor (unknown origin) by fluorescence assay
T2 sequence (P10275 whole entry): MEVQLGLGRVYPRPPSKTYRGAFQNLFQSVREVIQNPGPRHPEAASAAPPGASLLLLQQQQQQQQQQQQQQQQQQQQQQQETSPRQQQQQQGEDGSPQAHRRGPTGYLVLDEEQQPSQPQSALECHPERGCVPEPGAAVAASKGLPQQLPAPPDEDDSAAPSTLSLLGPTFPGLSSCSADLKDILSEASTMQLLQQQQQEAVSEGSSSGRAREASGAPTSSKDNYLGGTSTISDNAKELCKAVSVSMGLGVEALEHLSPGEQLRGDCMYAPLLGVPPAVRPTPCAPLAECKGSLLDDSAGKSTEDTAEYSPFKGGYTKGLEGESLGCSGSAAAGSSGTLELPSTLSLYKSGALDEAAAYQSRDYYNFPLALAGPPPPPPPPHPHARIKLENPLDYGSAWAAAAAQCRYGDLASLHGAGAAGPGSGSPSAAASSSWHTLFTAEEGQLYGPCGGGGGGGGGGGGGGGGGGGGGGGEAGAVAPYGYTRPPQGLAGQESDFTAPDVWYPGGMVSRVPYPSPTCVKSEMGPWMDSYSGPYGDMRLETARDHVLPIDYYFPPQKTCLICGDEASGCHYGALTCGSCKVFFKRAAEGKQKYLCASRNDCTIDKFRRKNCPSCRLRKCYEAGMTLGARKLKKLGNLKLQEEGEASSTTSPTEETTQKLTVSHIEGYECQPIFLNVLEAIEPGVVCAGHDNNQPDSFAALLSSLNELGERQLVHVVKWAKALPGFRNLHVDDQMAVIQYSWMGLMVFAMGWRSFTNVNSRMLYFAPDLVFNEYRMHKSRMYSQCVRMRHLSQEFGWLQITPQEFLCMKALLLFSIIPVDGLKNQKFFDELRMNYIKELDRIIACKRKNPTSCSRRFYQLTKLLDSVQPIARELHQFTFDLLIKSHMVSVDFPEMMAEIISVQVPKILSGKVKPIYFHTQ
Outline: (§1)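 Fluorescence polarization competition between test compound and a fluorescently labeled ligand for binding to full-length receptor or its ligand binding domain. IC50 was fit to the signal by four-parameter logistic equation. Ki = IC50/(1 + ligand concentration/Kd) (Cheng–Prusoff).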

[4] = target: T1, Glucocorticoid receptor; assay: Binding affinity to glucocorticoid receptor (unknown origin) by fluorescence assay
[5] = target: T3, Progesterone receptor (Homo sapiens, UniProt P06401); assay: Binding affinity to progesterone receptor (unknown origin) by fluorescence assay; outline: as §1
T3 sequence (P06401 whole entry): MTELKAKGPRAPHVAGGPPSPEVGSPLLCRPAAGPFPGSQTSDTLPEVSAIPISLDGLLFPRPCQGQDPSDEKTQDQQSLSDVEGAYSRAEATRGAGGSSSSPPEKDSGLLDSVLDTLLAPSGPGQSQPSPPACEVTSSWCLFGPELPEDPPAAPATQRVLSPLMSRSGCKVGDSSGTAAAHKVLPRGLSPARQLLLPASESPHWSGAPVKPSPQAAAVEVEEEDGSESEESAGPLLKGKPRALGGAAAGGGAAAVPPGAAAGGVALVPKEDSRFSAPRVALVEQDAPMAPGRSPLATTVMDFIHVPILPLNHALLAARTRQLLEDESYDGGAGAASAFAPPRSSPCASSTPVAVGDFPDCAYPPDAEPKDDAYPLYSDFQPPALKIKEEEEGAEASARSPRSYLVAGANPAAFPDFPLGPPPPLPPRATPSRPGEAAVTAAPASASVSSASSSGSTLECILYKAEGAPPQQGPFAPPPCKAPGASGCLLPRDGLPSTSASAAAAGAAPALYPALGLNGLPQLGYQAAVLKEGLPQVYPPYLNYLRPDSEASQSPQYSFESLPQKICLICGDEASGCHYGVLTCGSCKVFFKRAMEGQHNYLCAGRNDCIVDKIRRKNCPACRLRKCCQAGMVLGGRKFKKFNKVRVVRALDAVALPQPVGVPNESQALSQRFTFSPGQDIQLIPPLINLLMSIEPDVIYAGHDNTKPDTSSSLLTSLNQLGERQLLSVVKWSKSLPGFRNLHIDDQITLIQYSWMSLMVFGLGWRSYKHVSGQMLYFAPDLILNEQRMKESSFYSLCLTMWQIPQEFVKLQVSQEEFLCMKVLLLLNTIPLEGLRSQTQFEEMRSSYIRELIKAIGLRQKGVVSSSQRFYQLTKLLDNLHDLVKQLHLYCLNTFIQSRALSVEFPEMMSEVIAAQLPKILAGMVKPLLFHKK

[6] = target: T4, Glucocorticoid receptor (Homo sapiens) (UniProt P04150); assay: Transactivation activity at glucocorticoid receptor ligand binding domain (unknown origin) expressed in human Hela cells co-expressing GAL4 DNA binding domain assessed as NP-1-stimulated GRE activation by luciferase reporter gene assay relative to dexamethasone; assay type: cell-based
T4 sequence (whole entry): T1 sequence (P04150 whole entry)
Outline: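 HeLa line (NP-1) stably transfected with a GR-LBD chimera cloned into a GAL4 luciferase reporter was run in agonist mode. Direct GR-LBD activation was read as increased luciferase activity. […] Values are means of two or more experiments in triplicate.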

EC50 [1] [nM] | EC50 [2] [nM] | Ki [3] [nM] | Ki [4] [nM] | Ki [5] [nM] | Efficacy [6] [%] | SMILES
429 | 58 | > 5000 | 5.14 | > 5000 | 12 | CC(C)(C)NC(=O)NCC(C)(C)[C@@H](c1ccccc1)c1ccc2c(cnn2-c2ccc(F)cc2)c1
202 | 7.6 | > 5000 | 0.64 | 406 | 24 | CC(C)(CNS(=O)(=O)CC(F)(F)F)[C@@H](c1ccccc1)c1ccc2c(cnn2-c2ccc(F)cc2)c1
129 | 6.85 | > 5000 | 0.81 | > 5000 | 65 | CC(C)(CNC(=O)CC(F)(F)F)[C@@H](c1ccccc1)c1ccc2c(cnn2-c2ccc(F)cc2)c1
